Source: ChEMBL document CHEMBL4665634, “Inhibiting Aβ toxicity in Alzheimer's disease by a pyridine amine derivative” (Eur J Med Chem, 2019)
Activity calls are given as the source filed them. The calls are words filed in the database; no cut-off is given here.

Key:
[1] = system: Caenorhabditis elegans; assay: Reduction in Amyloid-beta deposits in transgenic Caenorhabditis elegans CL4176 using anti-Abeta 6E10/rhodamine-phalloidin at 50 to 100 uM after 48 hrs by immunostaining; assay type: functional; details: dose microM 50-100, time 48.0 hrs
Procedure, shortened: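 CL4176 L3 worms kept on compound plates (50, 100 µM) at 25 °C for 2 days. Fixed in 4% paraformaldehyde and permeabilized with 1% Triton X-100. Stained with 6E10 plus Alexa Fluor 488 secondary and rhodamine-phalloidin (1:4000). Confocal imaging at ex 488/em 500–530 nm and ex 543/em 565–605 nm.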

[2] = target: T1, Amyloid-beta precursor protein (Homo sapiens, UniProt P05067); assay: Inhibition of amyloid beta (1 to 42)-induced paralysis in transgenic Caenorhabditis elegans CL4176 expressing human amyloid beta (1 to 42) assessed as paralyzed worms at 100 uM treated for 49 hrs at 25 degreeC by microscopic analysis (reference value: 87 %); design: scale not given: the % may be the effect or the level left
T1 sequence (P05067 whole entry): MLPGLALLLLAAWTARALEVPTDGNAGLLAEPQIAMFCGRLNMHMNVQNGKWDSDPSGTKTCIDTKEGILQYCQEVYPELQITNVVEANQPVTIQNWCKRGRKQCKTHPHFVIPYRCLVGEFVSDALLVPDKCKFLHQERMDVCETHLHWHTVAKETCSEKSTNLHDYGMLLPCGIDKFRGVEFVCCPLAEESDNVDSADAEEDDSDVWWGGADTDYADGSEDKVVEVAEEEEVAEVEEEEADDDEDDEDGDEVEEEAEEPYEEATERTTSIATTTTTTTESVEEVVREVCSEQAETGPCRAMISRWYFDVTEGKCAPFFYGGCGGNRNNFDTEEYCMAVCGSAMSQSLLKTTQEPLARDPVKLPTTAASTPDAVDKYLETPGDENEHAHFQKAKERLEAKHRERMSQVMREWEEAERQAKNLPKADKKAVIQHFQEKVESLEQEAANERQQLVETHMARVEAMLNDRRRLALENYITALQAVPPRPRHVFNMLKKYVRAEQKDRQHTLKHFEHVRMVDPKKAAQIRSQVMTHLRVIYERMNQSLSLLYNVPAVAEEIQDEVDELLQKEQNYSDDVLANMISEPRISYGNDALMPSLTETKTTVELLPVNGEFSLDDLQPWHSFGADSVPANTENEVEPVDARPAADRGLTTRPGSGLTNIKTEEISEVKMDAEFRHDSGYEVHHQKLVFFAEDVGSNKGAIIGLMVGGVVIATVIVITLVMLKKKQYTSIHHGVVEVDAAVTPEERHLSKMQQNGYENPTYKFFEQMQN

[3] = system: Caenorhabditis elegans; assay: Upregulation of hsp-16.2 mRNA expression in Caenorhabditis elegans CL4176 at 50 uM by qRT-PCR analysis relative to control; assay type: functional
Procedure, shortened: (§1)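 CL4176 worms treated with compound at 25 °C for 48 h (50, 100 µM for amy-1). RNA extracted with Trizol, cDNA made, EvaGreen qRT-PCR run for 40 cycles (95 °C 5 s, 60 °C 5 s). Normalized to ama-1 by the 2^−ΔΔCt method. Three independent preparations, samples in triplicate.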

[4] = system: Mus musculus; assay: Cognitive enhancing effect in APP/PS1 double mutant-transgenic C57BL/6 mouse model assessed as increase in number of hidden escape platform crossings at 1 mg/kg, iv; assay type: functional, organism-based
[5] = system: PC-12; assay: Cytotoxicity against rat PC-12 cells assessed as reduction in cell viability at 100 uM measured after 48 hrs by MTT assay relative to control; assay type: cell-based; details: pc-12, 48 h
Procedure, shortened: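 PC12 cells differentiated with NGF, then cultured overnight in RPMI-1640 with 10% FBS at 37 °C, 5% CO2. MTT assay with formazan absorbance at 570 nm. Viability = (OD test − blank)/(OD control − blank) × 100%, mean of three replicates.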

[6] = target: T1, Amyloid-beta precursor protein; assay: Inhibition of self-induced amyloid beta (1 to 42) (unknown origin) aggregation assessed as decrease in negative band ellipticity and shift around 230 nm resulting in modulation of amyloid beta (1 to 42) conformation at 80 uM incubated for 24 hrs by circular dichroism spectroscopy
Procedure, shortened: (§2)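 CD spectra taken on Aβ42 (40 µM). Metal ion (ZnCl2 or CuCl2, 40 µM) was preincubated 5 min at room temperature where present, then compound (80 µM) was added and incubated at 37 °C for 24 h. Spectra recorded 190–270 nm in a 1.0 cm quartz cell, bandwidth 0.1 nm, response time 10 s.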

[7] = target: T1, Amyloid-beta precursor protein; assay: Inhibition of amyloid beta (1 to 42)-induced paralysis in transgenic Caenorhabditis elegans CL4176 L3 expressing human amyloid beta (1 to 42) assessed as reduction in fluorescence intensity at 50 to 200 uM incubated for 2 days by thiofavin-T based fluorescence microscopic analysis; details: dose microM 50-200, time 2.0 day
Procedure, shortened: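 CL4176 L3 worms kept on compound plates (50, 100, 200 µM) at 25 °C for 2 days. Stained with ThT (10 µM) for 5 min, held 2 h on NGM without OP50, then mounted on 2% agarose pads. Fluorescence imaged at ex 488/em 500–530 nm, in triplicate with 15–20 worms per group.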

[8] = Disaggregation of Cu2+ induced fibrils of amyloid beta (1 to 40) assessed as appearance of small soluble fragments at 0.1 to 100 uM incubated for 24 hrs uranyl acetate staining-based by TEM analysis; details: dose microM 0.1-100, time 24.0 hrs
[9] = system: Caenorhabditis elegans; assay: Inhibition of AChE in Caenorhabditis elegans CL4176 assessed as enzyme activity at 25 uM after 48 hrs by DTNB reagent based colorimetric analysis (reference value: 272.49 +/- 14.6 units/L)
Procedure, shortened: (§3)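 Transgenic CL4176 worms kept on NGM plates with compound (0, 25, 50, 100 µM) at 25 °C for 48 h. Lysates made by sonication in 0.1 M phosphate buffer pH 7.4 and centrifuged at 13000 rpm for 5 min. AChE activity in the supernatant was measured with a kit, read as absorbance at 412 nm, given in Units/L normalized to protein concentration, mean ± S.D.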

[10] = system: Caenorhabditis elegans; assay: Reduction in amy-1 mRNA expression in Caenorhabditis elegans CL4176 at 50 to 100 uM after 48 hrs by qRT-PCR analysis; assay type: functional; details: dose microM 50-100, time 48.0 hrs; procedure, shortened: as §1
[11] = system: Caenorhabditis elegans; assay: Inhibition of AChE in Caenorhabditis elegans CL4176 assessed as enzyme activity at 100 uM after 48 hrs by DTNB reagent based colorimetric analysis (reference value: 272.49 +/- 14.6 units/L); procedure, shortened: as §3
[12] = target: T1, Amyloid-beta precursor protein; assay: Inhibition of self-induced aggregation amyloid beta (1 to 42) (unknown origin) assessed as reduction in fibril formation incubated for 24 hrs by Thioflavin T based fluorometric assay
Procedure, shortened: (§4)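 Aβ42 (20 µM) mixed with compound (0.1–100 µM), with or without Zn2+ (20 µM), in Tris-HCl pH 7.4, incubated at 37 °C for 24 h. ThT (5 µM) added, fluorescence read at ex 450/em 485 nm.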

[13] = target: T1, Amyloid-beta precursor protein; assay: Inhibition of amyloid beta (1 to 42)-induced paralysis in transgenic Caenorhabditis elegans GMC101 L3 expressing human amyloid beta (1 to 42) assessed as reduction in fluorescence intensity at 100 uM incubated for 2 days by fluorescence based confocal microscopic analysis relative to control; details: time 2.0 day
Procedure, shortened: (§5)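 GMC101 L3 worms kept on compound plates (50, 100 µM) at 25 °C for 2 days, mounted on 2% agarose pads. GFP imaged by confocal microscopy at ex 488/em 500–530 nm and intensity quantified. Two experiments, 15 worms per group.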

[14] = target: T1, Amyloid-beta precursor protein; assay: Inhibition of amyloid beta (1 to 42)-induced paralysis in transgenic Caenorhabditis elegans GMC101 L3 expressing human amyloid beta (1 to 42) assessed as reduction in fluorescence intensity at 50 uM incubated for 2 days by fluorescence based confocal microscopic analysis relative to control; details: time 2.0 day; procedure, shortened: as §5
[15] = system: Caenorhabditis elegans; assay: Inhibition of AChE in Caenorhabditis elegans CL4176 assessed as enzyme activity at 50 uM after 48 hrs by DTNB reagent based colorimetric analysis (reference value: 272.49 +/- 14.6 units/L); procedure, shortened: as §3
[16] = Inhibition of Cu2+ induced amyloid beta (1 to 40) aggregation assessed as reduction in fluorescence intensity at 20 uM preincubated for 5 mins in presence of CuCl2 followed by compound addition addition and incubated for 24 hrs by Thioflavin T based fluorometric assay
Procedure, shortened: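 Aβ40 (20 µM) preincubated with CuCl2 or ZnCl2 (20 µM) for 5 min at room temperature. Compound (20 µM) added, incubated 37 °C for 24 h. ThT (5 µM) added, fluorescence read at ex 450/em 485 nm. Mean ± S.D. of at least three independent experiments.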

[17] = target: T1, Amyloid-beta precursor protein; assay: Inhibition of self-induced amyloid beta (1 to 42) (unknown origin) aggregation assessed as decrease in negative band ellipticity and shift around 230 nm resulting in inhibition of beta-sheets formation at 80 uM incubated for 24 hrs by circular dichroism spectroscopy; procedure, shortened: as §2
[18] = system: Caenorhabditis elegans; assay: Antioxidant activity in Caenorhabditis elegans CL4176 assessed as effect on ROS production at 100 uM and 15 to 25 degreeC after 48 hrs by H2DCF-DA probe based fluorescence assay ( Rvb = 33.68 %); assay type: functional
[19] = target: T1, Amyloid-beta precursor protein; assay: Inhibition of amyloid beta (1 to 42)-induced paralysis in transgenic Caenorhabditis elegans CL4176 L3 expressing human amyloid beta (1 to 42) assessed as roller movement of worms by microscopic analysis
[20] = system: Caenorhabditis elegans; assay: Protection against oligomycin-induced mitochondrial stress in Caenorhabditis elegans CL4176 assessed as effect oxygen consumption rate at 100 uM after 48 hrs by seahorse XFe24 analyser based assay
[21] = Inhibition of Zn2+ induced amyloid beta (1 to 42) aggregation assessed as reduction in fibril formation incubated for 24 hrs in presence of Zn2+ by Thioflavin T based fluorometric assay; procedure, shortened: as §4

Oc1cc(CN(Cc2ccccn2)Cc2ccccn2)cc(C[P+](c2ccccc2)(c2ccccc2)c2ccccc2)c1.[Br-]
Activity [1]: Active | Activity [2]: 66% | fold change (FC) [3]: 2.15 | Activity [4]: Active | Activity [5]: 80.5% | inhibition [6]: Active | inhibition [7]: Active | Activity [8]: Active | Activity [9]: 248 U/L | Activity [10]: Active | Activity [11]: 135 U/L | IC50 [12]: 12.5 µM | inhibition [12]: Dose-dependent effect | inhibition [13]: 20% | inhibition [14]: 43% | Activity [15]: 166 U/L | inhibition [16]: Active | inhibition [17]: Active | Activity [18]: 21.72% | Activity [19]: Active | Activity [20]: Active | IC50 [21]: 27.4 µM | inhibition [21]: Dose-dependent effect
